Experimental findings from ChEMBL document CHEMBL4402610 (J Med Chem, 2020) are described below.

The target in one experiment is Protease (Human immunodeficiency virus 1, UniProt Q9YQ12). Nature of the experiment: Inhibition of HIV-1 protease.
In experiment [1] the test system is Human immunodeficiency virus 1. Briefly: Antiviral activity against HIV1 LAI infected in human MT2 cells. The class given is functional, organism-based. The note with it: Human immunodeficiency virus 1, M:B_Lai.
The nature of experiment [2]: Selectivity ratio of IC50 for antiviral activity against lopinavir resistant HIV1 harboring protease L10F/V32I/M46I/I47A/A71V/I84V mutant infected in human MT4 cells to IC50 for antiviral activity against wild-type HIV1 NL4-3. The class given is functional.
Experiment [3] in a line: Selectivity ratio of IC50 for antiviral activity against atazanavir resitant HIV1 harboring protease L23I/E34Q/K43I/M46I/I50L/G51A/L63P/A71V/V82A/T91A mutant infected in human MT4 cells to IC50 for antiviral activity against wild-type HIV1 NL4-3. The class given is functional.
Experiment [4] has as its system Human immunodeficiency virus 1. Briefly: Antiviral activity against atazanavir resistant HIV1 harboring protease L23I/E34Q/K43I/M46I/I50L/G51A/L63P/A71V/V82A/T91A mutant infected in human MT4 cells assessed as reduction in p24 Gag production. The class given is functional, organism-based. The note with it: Human immunodeficiency virus 1, MT4. An outline of the steps: (§1)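 MT-4 cells (10^5/mL) were exposed to 100 TCID50s of each HIV-1 and treated with drug. Inhibition of p24 Gag protein production was the endpoint for EC50. PI-resistant variants had been selected in vitro by passaging HIV-1 NL4-3 in MT-4 cells under increasing PI (up to 5 μM). Assays were run in duplicate, and values are means of two independent experiments.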

The test system of experiment [5] is Human immunodeficiency virus 1. Briefly: Antiviral activity against HIV1 NL4-3 infected in human MT4 cells assessed as reduction in p24 Gag protein production. The class given is functional, organism-based. Particulars: Human immunodeficiency virus 1, NL4-3, MT4.
Experiment [6] in a line: Selectivity ratio of IC50 for antiviral activity against darunavir resistant HIV1 P30 harboring protease L10I/I15V/K20R/L24I/V32I/M36I/ M46L/L63P/K70Q/V82A/I84V/L89M mutant infected in human MT4 cells to IC50 for antiviral activity against wild-type HIV1 NL4-3. Type of experiment: functional.
Experiment [7] concerns Human immunodeficiency virus 1. Nature of the experiment: Antiviral activity against lopinavir resistant HIV1 harboring protease L10F/V32I/M46I/I47A/A71V/I84V mutant infected in human MT4 cells assessed as inhibition of p24 Gag production. Type of experiment: functional, organism-based. The note with it: Human immunodeficiency virus 1, MT4. An outline of the steps: as §1

For experiment [8], the system named is Human immunodeficiency virus 1. Briefly: Antiviral activity against darunavir resistant HIV1 harboring protease P30 L10I/I15V/K20R/L24I/V32I/M36I/ M46L/L63P/K70Q/V82A/I84V/L89M mutant infected in human MT4 cells assessed as reduction in p24 Gag production. Particulars: Human immunodeficiency virus 1, MT4. The class given is functional, organism-based. An outline of the steps: as §1

Chain of Protease (Q9YQ12 whole entry): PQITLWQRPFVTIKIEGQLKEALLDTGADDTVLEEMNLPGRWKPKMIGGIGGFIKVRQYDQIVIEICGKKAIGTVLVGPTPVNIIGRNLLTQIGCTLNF

Usually Ki stands for a dissociation constant, usually derived from enzyme kinetics or from competition with a known ligand. High values mean lower affinity, low ones higher affinity. Broadly, the IC50 is the midpoint of a concentration-inhibition curve. Consider `CC(C)CN(C[C@@H](O)[C@H](Cc1ccccc1)NC(=O)OC1C[C@@H]2CO[C@@H]3OC1C[C@H]23)S(=O)(=O)c1ccc2nc(NC(C)C)oc2c1` (stereo partly drawn), for which the Ki on Protease came out at 0.006 nM. Further, the IC50 in experiment [1] was determined as 1.73 nM.
At Protease, `CC(C)CN(C[C@@H](O)[C@H](Cc1ccccc1)NC(=O)O[C@H]1C[C@H]2CO[C@H]3OC1C[C@@H]23)S(=O)(=O)c1ccc2nc(NC3CC3)sc2c1` yielded a Ki of 0.027 nM. Also, it took 1.86 nM to reach half-maximal inhibition in experiment [1] (IC50).
Consider `CC(C)CN(C[C@@H](O)[C@H](Cc1cccc(F)c1)NC(=O)OC1C[C@@H]2CO[C@@H]3OC1C[C@H]23)S(=O)(=O)c1ccc2nc(NC3CC3)sc2c1` (stereo partly drawn), for which the affinity on Protease corresponds to a Ki of 0.008 nM. The compound further registered an IC50 in experiment [1] of 1.28 nM.
`CC(C)CN(C[C@@H](O)[C@H](Cc1ccc(F)cc1)NC(=O)O[C@H]1C[C@H]2CO[C@H]3OC1C[C@@H]23)S(=O)(=O)c1ccc2nc(NC3CC3)sc2c1`: the Ki on Protease worked out at 0.036 nM. Besides, the midpoint of inhibition in experiment [1], the IC50, lay at 0.4 nM.
In the same order, the values of `COc1ccc(S(=O)(=O)N(CC(C)C)C[C@@H](O)[C@H](Cc2ccccc2)NC(=O)O[C@H]2C[C@H]3CO[C@H]4OC2C[C@@H]34)cc1` are 0.034 nM and 71.7 nM.
Take `CC(C)CN(C[C@@H](O)[C@H](Cc1ccccc1)NC(=O)OC1C[C@@H]2CO[C@@H]3OC1C[C@H]23)S(=O)(=O)c1ccc2nc(NC3CC3)sc2c1` (stereo partly drawn): the inhibition constant Ki at Protease worked out at 0.002 nM. This compound also returned an IC50 in [1] of 3.3 nM.
As to `CC(C)CN(C[C@@H](O)[C@H](Cc1ccc(F)cc1)NC(=O)OC1C[C@@H]2CO[C@@H]3OC1C[C@H]23)S(=O)(=O)c1ccc2nc(NC3CC3)sc2c1` (stereo partly drawn), affinity at Protease was put at a Ki of 0.002 nM. Further, in [1], the half-maximal inhibitory concentration (IC50) amounted to 0.46 nM.
In the same order, the values of `CC(C)CN(C[C@@H](O)[C@H](Cc1cccc(F)c1)NC(=O)O[C@H]1C[C@H]2CO[C@H]3OC1C[C@@H]23)S(=O)(=O)c1ccc2nc(NC3CC3)sc2c1` are 0.024 nM and 2.7 nM.
`COc1ccc(S(=O)(=O)N(CC(C)C)C[C@@H](O)[C@H](Cc2ccccc2)NC(=O)OC2C[C@@H]3CO[C@@H]4OC2C[C@H]34)cc1` (stereo partly drawn) returned a Ki on Protease of 0.008 nM. In addition, in experiment [1], inhibition was half-maximal at 38 nM (IC50).
On Protease, `CC(C)CN(C[C@@H](O)[C@H](Cc1ccccc1)NC(=O)O[C@H]1C[C@H]2CO[C@H]3OC1C[C@@H]23)S(=O)(=O)c1ccc2nc(NC(C)C)oc2c1` had an inhibitory constant (Ki) of 0.047 nM. For the same compound, the “Ratio IC50” value in [2] was over 26; in experiment [3], 9.1; in experiment [6] it was 17. The IC50 in experiment [1] was 0.3 nM; in [4] it was 350 nM; in experiment [5], 38 nM; in [7] it was over 1000 nM; in experiment [8], 640 nM.
On Protease, `CC(C)CN(C[C@@H](O)[C@H](Cc1cc(F)cc(F)c1)NC(=O)O[C@H]1C[C@H]2CO[C@H]3OC1C[C@@H]23)S(=O)(=O)c1ccc2nc(NC3CC3)sc2c1` returned a Ki of 0.007 nM. The same compound showed an IC50 in experiment [1] of 2.25 nM.
In turn, `CC(C)CN(C[C@@H](O)[C@H](Cc1cc(F)cc(F)c1)NC(=O)OC1C[C@@H]2CO[C@@H]3OC1C[C@H]23)S(=O)(=O)c1ccc2nc(NC3CC3)sc2c1` (stereo partly drawn) showed a Ki on Protease of 0.054 nM. The “Ratio IC50” value in experiment [2] is recorded as 127; in experiment [3], 6.3; in experiment [6], 133. The IC50 came to 0.086 nM in [1]; 0.21 nM in experiment [4]; 0.034 nM in experiment [5]; 4.3 nM in [7]; 4.5 nM in [8].
With `COC(=O)N[C@H](C(=O)N[C@@H](Cc1ccccc1)[C@@H](O)CN(Cc1ccc(-c2ccccn2)cc1)NC(=O)[C@@H](NC(=O)OC)C(C)(C)C)C(C)(C)C` [ATAZANAVIR], the “Ratio IC50” value in experiment [2] amounted to 107. The IC50 in experiment [4] was over 1000 nM; in [5], 4 nM; in experiment [7], 430 nM; in experiment [8], over 1000 nM.
